Source: PubChem
DAX1 inh-1: DAX1 (NR0B1) inhibitors on StAR promoter, primary screen, cell-based, luminescence, SF-1 (NR5A1), full-length DAX-1. HEK293T StAR-luciferase reporter, SF-1/DAX-1 repression relief. inhibition, % at 6.8 µM. hit rate 1.1% among 370,000;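 active = inhibition above the mean over all tested compounds plus 3 SD, cut at about 3.6% in these data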;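 note: 0% = DAX-1 cells with DMSO and 100% = cells lacking DAX-1 with DMSO; higher inhibition means more luminescence from relief of DAX-1 repression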
DAX1 inh-2: DAX1 (NR0B1) inhibitors, primary screen, cell-based, HEK293, Gal4-DAX1, luciferase luminescence; HEK293 Gal4-DAX1 luciferase reporter; inhibition, % at 6.75 µM; hit rate 0.99% among 340,000;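 active = inhibition above the mean over all tested compounds plus 3 SD, cut at about 4.2% in these data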;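 note: 0% = DAX1-transfected cells with DMSO and 100% = empty-vector control cells with DMSO; inhibition shows as a rise in luminescence from relieved DAX1 repression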
Target sequence (P51843 207-470 limits assumed): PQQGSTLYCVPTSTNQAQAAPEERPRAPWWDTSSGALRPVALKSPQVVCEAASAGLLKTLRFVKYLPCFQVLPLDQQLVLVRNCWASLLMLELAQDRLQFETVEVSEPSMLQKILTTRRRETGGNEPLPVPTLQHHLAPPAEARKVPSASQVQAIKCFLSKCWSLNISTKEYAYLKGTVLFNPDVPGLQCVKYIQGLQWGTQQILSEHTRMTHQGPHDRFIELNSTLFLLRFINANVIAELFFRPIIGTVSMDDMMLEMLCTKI
GASC-1 inh: inhibitors of GASC-1 histone demethylase, primary screen, biochemical, fluorescence, DELFIA europium; Lysine-specific demethylase 4C (Homo sapiens), Q9H3R0; GST-JMJD2C(1-420) H3K9me3 demethylation; inhibition, % at 2.35 µM; hit rate 0.069% among 330,000;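 active = more than half of a compound's replicate wells show inhibition beyond 50%, single wells judged on their own value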;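 note: signal counts dimethyl H3K9 product captured on neutravidin plate; 0% = median of DMSO wells and 100% = 0.3 times that DMSO median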
NR2E3 ag-1: NR2E3 agonists in two-hybrid cells, primary screen, cell-based, luminescence, CHO-S, Gal4-NCOR/VP16-NR2E3; luciferase; inhibition of corepressor binding, % at 3.98 µM; hit rate 0.35% among 360,000; AID 602229, 2012;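 active = inhibition above the mean of all tested compounds plus 3 SD, cut at about 70% in these data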;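 note: 0% = DMSO with NR2E3 transfected cells and 100% = cells lacking NR2E3 construct; higher means lower luciferase signal from less NR2E3 corepressor binding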
Target sequence (Q9Y5X4 whole entry, looked up, the tested form may be a part): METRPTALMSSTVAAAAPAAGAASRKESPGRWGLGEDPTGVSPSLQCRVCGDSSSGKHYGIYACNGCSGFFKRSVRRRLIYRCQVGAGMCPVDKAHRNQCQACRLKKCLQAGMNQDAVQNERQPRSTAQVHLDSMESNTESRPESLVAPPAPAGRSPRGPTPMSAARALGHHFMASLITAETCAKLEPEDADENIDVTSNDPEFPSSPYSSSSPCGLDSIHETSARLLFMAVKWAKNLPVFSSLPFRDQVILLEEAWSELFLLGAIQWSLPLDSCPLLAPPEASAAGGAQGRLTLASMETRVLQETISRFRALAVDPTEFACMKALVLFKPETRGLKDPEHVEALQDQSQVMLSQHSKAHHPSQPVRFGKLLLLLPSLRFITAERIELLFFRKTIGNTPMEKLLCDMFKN
SMARCA2 activ: SMARCA2 (BRM) function activators, primary screen, cell-based, luminescence, high throughput | MG213 cells, MMTV-luciferase reporter, dexamethasone, overnight | activation, % at 9.1 µM | hit rate 1% among 370,000 | AID 652017, 2013; in the data active = activation above about 7.8%;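 note: 0% = vehicle wells and 100% = reference activator wells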
NR2E3 ag-2: inhibitors of NR2E3-RetCOR corepressor binding, primary screen, NR2E3 agonist project, biochemical, TR-FRET, GST-NR2E3, biotin-RetCOR | 1536-well | inhibition of corepressor binding, % at 4.78 µM | hit rate 0.12% among 320,000 | AID 2300, 2010;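 active = percent inhibition above the cutoff of mean plus 3 SD of all tested compounds, set per screening campaign, cut at about 20% in these data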;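 note: 0% = DMSO wells and 100% = biotin wells as full block of FRET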
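Material: NR2E3–RetCOR corepressor complex / Amount: 1.35 nM GST-NR2E3 / Medium: Tris pH 7.5 / Compound: single nominal compound dose of 4.8 µM / Incubation: 5 h at 4 °C / Technique: TR-FRET, Eu(K)-anti-GST donor, streptavidin-D2 acceptor, ex 340, em 617/671 nm / Read-out basis: percent loss of FRET ratio relative to control wells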
SMARCA2 act conf: SMARCA2 (BRM) function activators, confirmation, cell-based, luminescence, triplicate. hit rate 30% among 3,500. shares compounds with SMARCA2 activ. activation, % at 9.1 µM. MG213 cells, MMTV-luciferase with dexamethasone, overnight; MG213 cells expressing E1A, Rb sequestered; DMSO wells 0%, reference activator 100%;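 active = activation above its plate's cutoff, the mean activation of tested wells plus 3 SD, cut at about 7.9% in these data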
GAL4-VP16 Luc: GAL4-VP16 luciferase reporter activation, counter-screen for SMARCA2 (BRM) activator project, cell-based, pG5luc, luminescence, high throughput | HEK293 GAL4-VP16 pG5luc reporter; scaled: DMSO wells 0%, SAHA wells 100% | hit rate 41% among 3,500 | shares compounds with SMARCA2 activ | activation, % at 9.1 µM | AID 686939, 2013;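 active = activation above the solvent-only control well mean plus 3 SD, averaged across control plates, cut at about 5.2% in these data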
Active calls of the source: *; . = not tested or not shown. Shown are actives, neighbours in structure and some others; about 3.2% of the full set was active somewhere.

SMILES | DAX1 inh-1 | DAX1 inh-2 | GASC-1 inh | NR2E3 ag-1 | SMARCA2 activ | NR2E3 ag-2 | SMARCA2 act conf | GAL4-VP16 Luc
S=c1[nH]nc(-c2cc(-c3ccccc3)n[nH]2)n1N=Cc1cccc(OCc2ccccc2)c1 | 0.5 | . | . | . | 0.8 | . | . | .
C/C(=N\NC(=O)c1ccc(F)cc1)c1cccc(NC(=O)c2cccc(F)c2)c1 | 0.5 | 0.4 | -18.9 | -19.4 | 2.0 | 0.9 | . | .
C=CCn1c(COc2ccc(Cl)cc2)nnc1SCC(=O)c1ccc(-c2ccccc2)cc1 | -1.6 | . | . | . | -6.8 | . | . | .
Cc1ccc(C(=O)CNc2cccc([N+](=O)[O-])c2)cc1 | 0.0 | 2.5 | -15.7 | -3.3 | 10.6* | 0.6 | 6.8 | 6.3*
O=C(O)CC(Cc1ccc(Br)cc1)C(=O)Nc1ccccc1 (stereo not drawn) | -0.3 | 1.9 | 1.4 | 4.4 | -2.3 | 0.5 | . | .
CN1CCN(S(=O)(=O)c2cccc(C(=O)Nc3sc4c(c3-c3nc5ccccc5[nH]3)CCCC4)c2)CC1 | -0.5 | -0.7 | 15.7 | -57.7 | 21.0* | -0.1 | 4.4 | 3.8
CCOc1cccc(/C=N/N=C/c2cccc(OCC)c2O)c1O | -0.2 | -0.8 | -18.0 | 1.4 | -0.8 | . | . | .
CCC(C(=O)Nc1ccc2c(c1)OCCO2)n1nnc2ccccc2c1=O (stereo not drawn) | 0.4 | 0.6 | 9.8 | -55.8 | 8.7* | -0.2 | 2.0 | 6.1*
COc1ccc(NC(=O)c2c(F)c(F)c(F)c(F)c2F)cc1Cl | -0.1 | 0.5 | -16.4 | 17.8 | -3.2 | 1.5 | . | .
O=C(CCN1CCCCC1)N/N=C/c1c[nH]c2ccccc12 | 0.9 | -0.5 | 6.7 | 14.4 | -3.2 | 3.4 | . | .
COC(=O)C1CN(CCc2ccccc2)CCS(=O)(=O)N1Cc1ccc(Cl)cc1 (stereo not drawn) | -0.4 | . | . | . | -0.6 | . | . | .
CC(=O)c1cc(-c2cccc(C(C)C)c2)c(=O)n2c1CCC2 | -0.1 | . | . | . | -1.4 | . | . | .
N#Cc1ccccc1OCC(=O)Nc1ccc(S(=O)(=O)N2CCOCC2)cc1 | -0.6 | 0.8 | 0.3 | -3.7 | 9.6* | . | 2.0 | 0.6
Fc1ccc(-c2nc(-c3cccs3)no2)cc1 | 1.4 | 1.1 | -4.1 | -57.8 | -2.2 | -0.5 | . | .
CC1CCCN(CCCNS(=O)(=O)c2cc3c(cc2Br)CCN3C(=O)C2CC2)C1 (stereo not drawn) | 1.9 | . | . | . | 0.8 | . | . | .
Nc1[nH]c2cc(C(F)(F)F)ccc2c1C(=O)NCc1ccc(F)cc1 | -0.9 | . | . | . | -2.2 | . | . | .
Cc1ccccc1Cn1cc(CN2[C@H](C)COc3cc(Br)ccc3S2(=O)=O)nn1 | 0.8 | . | . | . | -0.1 | . | . | .
c1ccc2c(c1)nnn2-c1ncnc2sccc12 | 0.2 | 0.8 | 2.8 | -36.0 | 11.6* | -2.1 | 9.9* | 5.1
Cc1cccc(C(=O)Nc2ccc3c(c2)ncn3C)c1 | 3.4 | 0.3 | 1.9 | -85.6 | 11.6* | 0.9 | 8.3* | 18.7*
Cc1cccc(NC(=S)NNC(=O)c2csc(C)c2)c1 | 2.4 | 1.5 | -2.0 | -101.0 | 9.2* | -6.3 | 8.0* | 7.5*
O=C1CCCC2=C1C(c1ccco1)Nc1ccc3ccccc3c12 (stereo not drawn) | 0.2 | -0.2 | 17.1 | -16.1 | 20.1* | 2.8 | 8.3* | 0.7
COc1cccc(-c2nnc(SCC(=O)Nc3ccc(OCc4ccccc4)cc3)n2Cc2ccco2)c1 | -2.1 | . | . | . | -4.6 | . | . | .
COc1ccc(OC)c2sc(N(CCN(C)C)C(=O)/C=C/c3cccs3)nc12 | -0.1 | -0.7 | 1.8 | -22.8 | 14.6* | 1.3 | 16.6* | -0.1
Cc1nc(SCC(=O)N2CCc3ccccc32)n[nH]1 | 1.4 | 0.5 | 1.3 | -32.2 | 8.7* | -1.9 | 8.6* | 3.5
CCOC(=O)c1c(NC(=O)COC(=O)CCCOc2ccc(OC)cc2)sc(C(=O)N(C)C)c1C | 1.9 | 2.6 | . | -29.1 | 8.3* | . | -0.8 | 0.5
SMILES | DAX1 inh-1 | DAX1 inh-2 | GASC-1 inh | NR2E3 ag-1 | SMARCA2 activ | NR2E3 ag-2 | SMARCA2 act conf | GAL4-VP16 Luc
Cc1occc1-c1nnc(SCC(=O)N[C@@H]2CCc3ccccc32)n1-c1ccccc1 | -0.3 | . | . | . | -6.1 | . | . | .
Nc1cc(=O)[nH]c(SCc2nnnn2-c2ccc(Cl)cc2)n1 | -0.6 | -1.3 | 4.3 | -20.1 | 9.4* | -2.5 | 2.8 | 0.3
CCOC(=O)N1CCN(C(=O)c2cc(COc3ccc(OC)cc3Cl)on2)CC1 | -0.8 | 2.3 | 23.6 | -64.1 | 3.8 | 0.3 | . | .
O=C(O)c1cc2c(N3CCC(Cc4ccccc4)CC3)ncnc2s1 | 0.1 | -0.2 | 5.0 | -3.1 | -2.3 | 2.9 | . | .
Cc1ccc(NC(=S)NCCSc2ccc(Cl)cc2)cc1 | -0.8 | 2.0 | 5.0 | 0.6 | -2.9 | -1.8 | . | .
CCCCOc1cccc(C(=O)NCCc2ccccc2-c2ccccc2CCC(=O)NCc2ccccc2)c1 | 0.4 | . | . | . | -3.4 | . | . | .
CCCc1cc(=O)n2[nH]c(-c3ccc(Br)cc3)cc2n1 | 2.1 | 1.2 | -5.5 | -109.2 | 8.2* | 2.3 | 3.7 | 9.2*
CCOC(=O)[C@@]12CCCC=C1N(CCc1ccc(Cl)cc1)C(=O)[C@H]2CC(=O)N1CCN(C(=O)c2ccco2)CC1 | -1.5 | . | . | . | -2.7 | . | . | .
N#C/C(=C/c1cccs1)c1nc2ccccc2[nH]1 | -0.1 | -0.6 | -25.7 | -82.0 | 9.3* | -7.8 | 23.7* | 3.8
O=S1(=O)c2ccc(Br)cc2OC[C@H](Cc2ccccc2)N1Cc1cn(Cc2ccc(Br)cc2)nn1 | -0.7 | . | . | . | -1.1 | . | . | .
Cc1cc(NS(=O)(=O)c2ccc(NC(=O)CSc3nnc(-c4cnccn4)n3-c3ccccc3)cc2)nc(C)n1 | -0.2 | . | . | . | 1.7 | . | . | .
Cc1ccc(C(=O)NCCCc2ccccc2)c(C)c1 | 3.1 | 6.8* | -20.5 | -166.1 | 10.4* | -2.3 | 13.3* | 8.5*
CC1CCCCN1C(=O)c1cc(-c2ccc3c(c2)OCO3)on1 (stereo not drawn) | 2.1 | 3.2 | 9.5 | -187.1 | 9.2* | 0.1 | 6.2 | 12.1*
CCOC(=O)[C@@]12CCCC3=C1N(CCC3)C(=O)[C@H]2CC(=O)NCCCCc1ccccc1 | 0.1 | . | . | . | 0.9 | . | . | .
